Results on eleven compounds are retold here after paper PMC10449033 (European journal of inorganic chemistry, 2023).

Read-outs that look alike come from different tables or passages of the source.

The target in series [1] is T1, mitochondrial calcium uniporter (MCU) (Homo sapiens, UniProt Q8NE86).
T1 sequence (Q8NE86 51-351): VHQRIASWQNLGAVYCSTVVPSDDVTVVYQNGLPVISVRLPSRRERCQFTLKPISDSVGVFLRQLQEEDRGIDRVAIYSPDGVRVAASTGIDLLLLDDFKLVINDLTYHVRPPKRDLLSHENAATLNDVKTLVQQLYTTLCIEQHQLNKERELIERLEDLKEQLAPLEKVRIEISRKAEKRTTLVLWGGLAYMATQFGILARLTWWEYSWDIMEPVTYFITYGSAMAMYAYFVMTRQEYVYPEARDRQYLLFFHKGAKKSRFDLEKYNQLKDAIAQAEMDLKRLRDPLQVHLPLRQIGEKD
T1 sequence (Q9H4I9 48-107 partner limits assumed): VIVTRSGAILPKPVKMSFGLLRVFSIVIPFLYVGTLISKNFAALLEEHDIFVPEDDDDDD
Nature of the series: mCa2+ uptake inhibition in digitonin-permeabilized HeLa cells. It is filed as cell-based. The note with it: for mCa2+ uptake inhibition compared to untreated cells: 25 μM complex, digitonin-permeabilized HeLa cells. The method in brief: (§1)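 Trypsinised cells permeabilised on ice for 15 min in KCl buffer (HEPES, pH 7.2) with 80 μM digitonin and 1 μM thapsigargin. Resuspended with 1 μM Calcium Green-5N and 2 mM succinate (HeLa 5 × 10^6, HEK293T 1 × 10^7 cells mL−1). Complex equilibrated ~200 s at room temperature, then CaCl2 added (HeLa 10, HEK293T 20 μM). Read ex 488/em 528 every 5 s. Rate from exponential time constant vs untreated; Hill IC50; three biological replicates ± SD.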

In series [2] the target is T1, mitochondrial calcium uniporter (MCU). Kind of series: mCa2+ uptake inhibition in digitonin-permeabilized HEK293T cells. It counts as cell-based. The method in brief: as §1
Series [3] is described as follows: Cytotoxicity, MTT assay, HeLa cells. The note with it: human. It is filed as cell-based. The method in brief:
(§2)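 Cells seeded at ~4000 per well and left overnight, then exposed to a range of complex concentrations in medium for 72 h. MTT was added at 1 mg mL−1 in FBS-free DMEM for 3 h, and formazan was dissolved in 8:1 DMSO/glycine buffer (pH 10) for absorbance. Viability was normalised to untreated cells (100%), with Hill fit for IC50. Three independent trials ± SD.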

A short description of series [4]: Cytotoxicity, MTT assay, HEK293T cells. It is filed as cell-based. The note with it: human. The method in brief: as §2
A general note: Formazan colour is commonly taken as a measure of viable cells.

The test system of the next series is HEK293T cells. Kind of series: Mitochondrial membrane potential via JC-1 assay, HEK293T cells. It counts as cell-based. The note with it: 50 μM, 24 h. The method in brief: (§3)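 About 1 × 10^5 cells on glass-bottomed dishes, left overnight, then exposed to complex (50 μM) for 24 h at 37 °C. Loaded with 10 μM JC-1 for 30 min in the dark at 37 °C, washed, and imaged in PBS with green (monomer) and red (J-aggregate) filter sets. The positive control was 50 μM CCCP in PBS. Red/green CTCF came from ≥8 cells, normalised to untreated (=1). Three trials ± SD.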

The test system of another series is HeLa cells. Nature of the series: Mitochondrial membrane potential via JC-1 assay, HeLa cells. It is filed as cell-based. The note with it: 50 μM, 24 h. An outline of the steps:
as §3

For series [5], the target named is T1, mitochondrial calcium uniporter (MCU). Kind of series: Mitochondrial Ca2+ uptake in intact HeLa cells using Rhod 2-AM. It is filed as cell-based. The note with it: 50 μM, 2 h, 37 °C, histamine 100 μM. An outline of the steps:
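About 1 × 10^5 HeLa cells left overnight, then exposed to complex (50 μM) in DMEM/10% FBS for 2 h at 37 °C. Loaded with 2 μM Rhod 2-AM in extracellular medium (1 mM CaCl2, 10 mM glucose, BSA, Pluronic F127) for 30 min in the dark at room temperature. Then 30 min dye-free, 15 min at 37 °C. Confocal imaging, ex 561/em 568–712 nm: ~30 s baseline, then histamine (100 μM), frames every 3 s. Per-cell CTCF expressed as F/F0.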

Series [6] has the same target. The note with it: ref [35],[37],[39],[36]; cited from earlier work.
The target is the same in series [7]. The note with it: read-out: mCa2+ uptake inhibition IC50 HEK293T; permeabilized HEK293T cells; ref [36]; cited from earlier work.
For series [8] the target is unchanged. The note with it: read-out: mCa2+ uptake inhibition IC50 HeLa, permeabilized HeLa cells, cited from earlier work.

For `O=[N+]([O-])C12CNCCNCC([N+](=O)[O-])(CNCCNC1)CNCCNC2.[Co+3]` [Compound 1, [Co(diNOsar)]^3+], the IC50 (commonly the concentration at which inhibition is half-maximal) in series [1] is 6050 ± 480 nM; in [2], 7980 ± 370 nM.

As for `NC12CNCCNCC(N)(CNCCNC1)CNCCNC2.[Co+3]` [Compound 2, [Co(diAMsar)]^3+], the IC50 in series [1] and in [2] was more than 25000 nM throughout. Further, the viability at 72 h, 1000 µM in [3] and in series [4] was 40% in each case.

In the case of `CC(CNCCN)(CNCCN)CNCCN.[Co+3]` [Compound 3, [Co(sen)]^3+], the “depolarization of the mitochondrial membrane potential (JC-1)” value with HEK293T cells and with HeLa cells was “did not lead to depolarization” throughout. The IC50 stood at 160 ± 20 nM in series [1] and 180 ± 20 nM in series [2]. For the same compound, the “mCa2+ uptake inhibition compared to untreated cells” value in series [1] was “completely abolish mCa^2+ uptake”. Besides, in series [5], the “inhibition of histamine-induced mCa2+ uptake in intact cells” value (“inhibition … in intact cells” for short) was “statistically significant decrease in mCa^2+ uptake”.

As to `CC12CNCCNCC([N+](=O)[O-])(CNCCNC1)CNCCNC2.[Co+3]` [Compound 4, [Co(MeNOsar)]^3+], in series [1], the IC50 was 2910 ± 260 nM and the “mCa2+ uptake inhibition compared to untreated cells” value is “comparable to that of 1”. Further, the half-maximal inhibitory concentration (IC50) in series [2] came out at 2730 ± 200 nM.

Turning to `CCOC(=O)C12CNCCNCC(C)(CNCCNC1)CNCCNC2=O.[Co+3]` [Compound 5, [Co(CO2Et,Mesar)]^2+], the IC50 in [1] and in series [2] was more than 25000 nM each time.

For `CC12CNCCNCC(C(=O)O)(CNCCNC1)C(=O)NCCNC2.[Co+3]` [Compound 6, [Co(CO2H,Mesar)]^2+], the IC50 in series [1] and in series [2] was more than 25000 nM in each case.

Regarding `N.N.N.N.N.N.N.N.[Cl][Ru+3].[N-]=[Ru][Cl]` [Ru265], in series [6], the “inhibition of MCU-mediated mCa2+ uptake in intact HeLa cells” value is on record as “able to inhibit”. Further, the “inhibition … in intact cells” value in series [5] is “significantly diminish mCa^2+ uptake”.

On to `N.N.N.N.N.N.N.N.[Cl][Ru+3].[NH]=[Ru][Cl]` [Ru265], for which the values for the IC50 in series [7] and in series [8] (ref [36]) were 8.6 ± 2.2 nM and 3.9 ± 1 nM, respectively.

In the case of `NCCN.NCCN.NCCN.[Co+3]` [[Co(en)3]^3+], the IC50 in [7] was 76 ± 10 nM; in [8] (ref [36]), 115 ± 13 nM. Also, the “inhibition … in intact cells” value in series [5] is “cannot”.

For the compound Os245, the “inhibition of MCU-mediated mCa2+ uptake in intact HeLa cells” value in series [6] is “able to inhibit”. In addition, the IC50 in series [8] (ref [39]) was 103 ± 30 nM.

Turning to Os245′, in series [8] (ref [39]), the IC50 was 2.3 ± 0.8 nM.
